The results in this text go back to ChEMBL document CHEMBL1137743, “Synthesis, antimicrobial evaluation and QSAR study of some 3-hydroxypyridine-4-one and 3-hydroxypyran-4-one derivatives” (2009).

One experiment concerns Escherichia coli. Description: Antibacterial activity against Escherichia coli PTCC 1338 after 24 hrs by microplate alamar blue assay. It counts as functional. Conditions: PTCC 1338, 24 h. The gist of the method: (§1)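 Bacteria from Persian type culture collection grown in Mueller–Hinton broth. Inoculum suspensions adjusted to 0.5 McFarland, final inoculum 1.5 ×10⁴. Compounds dissolved in DMSO, serially diluted twofold across the 8–512 range in 96-well plates, Alamar Blue added, sealed plates incubated 24 h at 37 °C. MIC is the lowest concentration preventing the blue-to-pink colour change. Ciprofloxacin was the reference drug.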

Experiment [1] has as its system Salmonella enterica subsp. enterica. Description: Antibacterial activity against Salmonella enteritidis PTCC 1091 after 24 hrs by microplate alamar blue assay. It is filed as functional, Salmonella enterica subsp. enterica serovar Enteritidis. The note with it: PTCC 1091, 24 h. Summed up: as §1
The next experiment concerns Pseudomonas aeruginosa. Put plainly: Antibacterial activity against Pseudomonas aeruginosa PTCC 1074 after 24 hrs by microplate alamar blue assay. It is filed as functional. Conditions: for MIC: Pseudomonas aeruginosa, PTCC 1074, 24 h. Summed up: as §1
A further experiment relates to Staphylococcus aureus. Put plainly: Antibacterial activity against Staphylococcus aureus PTCC 1337 after 24 hrs by microplate alamar blue assay. It is filed as functional. Conditions: for MIC: Staphylococcus aureus, PTCC 1337, 24 h. The gist of the method: as §1
The test system of the next experiment is Listeria monocytogenes. Description: Antibacterial activity against Listeria monocytogenes PTCC 1165 after 24 hrs by microplate alamar blue assay. It counts as functional. Conditions: PTCC 1165, 24 h. The gist of the method: as §1
Another experiment relates to Bacillus subtilis. Description: Antibacterial activity against Bacillus subtilis PTCC 1023 after 24 hrs by microplate alamar blue assay. It is filed as functional. The note with it: PTCC 1023, 24 h. Summed up:
as §1

In a further experiment the test system is Candida albicans. Description: Antifungal activity against Candida albicans PTCC 5027 after 48 hrs by microplate alamar blue assay. It counts as functional. Conditions: for MIC: Candida albicans, PTCC 5027, 48 h. The gist of the method: (§2)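 Fungi from Persian type culture collection, tested in RPMI 1640 buffered with MOPS at pH 7.0. Final inoculum 1.5 ×10⁵. Compounds in DMSO, twofold serial dilutions over 8–512 in 96-well plates with Alamar Blue, incubated 48 h at 25 °C. MIC is the lowest concentration blocking the blue-to-pink shift. Ketoconazole was the reference agent.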

In the next experiment the test system is Aspergillus niger. Description: Antifungal activity against Aspergillus niger 5021 after 48 hrs by microplate alamar blue assay. It counts as functional. The note with it: Aspergillus niger, 5021, 48 h. Summed up:
as §2

For the next experiment, the system named is Aspergillus flavus. Description: Antifungal activity against Aspergillus flavus PTCC 5003 after 48 hrs by microplate alamar blue assay. It is filed as functional. The note with it: PTCC 5003, 48 h. The gist of the method: as §2

In brackets after ≈: the same amount, converted by molar mass.

With `Cc1cc(=O)c(O)co1`, the MIC is more than 512 µg/mL in the experiment on Escherichia coli; more than 512 µg/mL in experiment [1]; 256 µg/mL (≈ 2.03 mM) with Pseudomonas aeruginosa; more than 512 µg/mL in the experiment on Staphylococcus aureus; 512 µg/mL (≈ 4.06 mM) in the experiment on Listeria monocytogenes; more than 512 µg/mL against Bacillus subtilis. The MIC was 128 µg/mL (≈ 1.01 mM) in the experiment with Candida albicans, 512 µg/mL (≈ 4.06 mM) against Aspergillus niger and 512 µg/mL (≈ 4.06 mM) against Aspergillus flavus. Also, the figures for the “-logMIC” value with Pseudomonas aeruginosa, in the experiment on Staphylococcus aureus and in the experiment with Candida albicans were 3.59, 3.59 and 3.89, respectively.
On to `O=c1cc(CCl)occ1O`, for which the MIC (against Escherichia coli; in experiment [1]; against Pseudomonas aeruginosa; against Staphylococcus aureus; in the experiment on Listeria monocytogenes; in the experiment with Bacillus subtilis) was more than 512 µg/mL in each case. Further, the MIC with Candida albicans came to 512 µg/mL (≈ 3.19 mM); in the experiment with Aspergillus niger it was 128 µg/mL (≈ 0.797 mM); in the experiment on Aspergillus flavus it was 16 µg/mL (≈ 0.0997 mM). In addition, the “-logMIC” value is listed as 4.19 in the experiment with Pseudomonas aeruginosa, 3.59 with Staphylococcus aureus and 3.89 with Candida albicans.
